According to ChEMBL document CHEMBL1137848, “Discovery of isoxazolinone antibacterial agents. Nitrogen as a replacement for the stereogenic center found in oxazolidinone antibacterials” (2004):
Converted amounts (≈) assume the structure as drawn.

Assays:
Assay type in all cases: functional
Enterococcus faecalis [1] = experiment: Minimum inhibitory concentration against Enterococcus faecalis (strain A20688) in absence of calf serum
Method in brief: (§1)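 Broth microdilution MIC per NCCLS method in Mueller-Hinton broth without serum. Final inoculum approximately 5·10⁵ CFU/well in microtiter plates, incubated 35 °C for 18 h in ambient air.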

Staphylococcus aureus [2] = experiment: Minimum inhibitory concentration against Staphylococcus aureus (strain A15090) in absence of calf serum; method in brief: as §1
Enterococcus faecalis [3] = experiment: Minimum inhibitory concentration against Enterococcus faecalis (strain A20688) in presence of 50% calf serum
Method in brief: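 Broth microdilution MIC per NCCLS method in Mueller-Hinton broth supplemented with 50% calf serum. Final inoculum approximately 5·10⁵ CFU/well, incubated 35 °C for 18 h in ambient air.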

Staphylococcus aureus [4] = experiment: Minimum inhibitory concentration against Staphylococcus aureus (strain A15090) in presence of 50% calf serum
Method in brief: (§2)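 Microbroth dilution MIC following the NCCLS method, with 50% calf serum added. Mueller-Hinton broth, inoculum approximately 5·10⁵ CFU/well, incubated at 35 °C for 18 h in ambient air.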

Staphylococcus aureus [5] = experiment: Minimum inhibitory concentration against methicillin resistant Staphylococcus aureus (strain A27223) in presence of 50% calf serum; method in brief: as §2
Haemophilus influenzae = experiment: Minimum inhibitory concentration against Haemophilus influenzae (strain A20191) in absence of calf serum
Method in brief: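 MIC by NCCLS microbroth dilution in Haemophilus test medium broth without serum. Inoculum approximately 5·10⁵ CFU/well in microtiter plates, incubated at 35 °C for 18 h in ambient air.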

Staphylococcus aureus [6] = experiment: Minimum inhibitory concentration against methicillin resistant Staphylococcus aureus (strain A27223) in absence of calf serum
Method in brief: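 Microbroth dilution MIC following the NCCLS method, no serum added. Mueller-Hinton broth, inoculum approximately 5·10⁵ CFU/well, incubated at 35 °C for 18 h in ambient air.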

Compound	MIC (Enterococcus faecalis [1])	MIC (Staphylococcus aureus [2])	MIC (Enterococcus faecalis [3])	MIC (Staphylococcus aureus [4])	MIC (Staphylococcus aureus [5])	MIC (Haemophilus influenzae)	MIC (Staphylococcus aureus [6])
CC(=O)NCn1cc(-c2ccc3c(c2)OCO3)c(=O)o1	1 µg/mL (≈ 3.62 µM)	2 µg/mL (≈ 7.24 µM)	8 µg/mL	4 µg/mL	4 µg/mL	16 µg/mL (≈ 57.9 µM)	1 µg/mL (≈ 3.62 µM)
COc1cc(OC)cc(-c2cn(CNC(C)=O)oc2=O)c1	> 128 µg/mL	> 128 µg/mL				64 µg/mL (≈ 219 µM)	
CC(=O)NCn1cc(-c2ccc(-c3ccccc3)cc2)c(=O)o1	4 µg/mL (≈ 13 µM)	4 µg/mL (≈ 13 µM)	64 µg/mL	> 64 µg/mL	64 µg/mL	16 µg/mL (≈ 51.9 µM)	1 µg/mL (≈ 3.24 µM)
NC(=O)Cn1cc(-c2ccccc2)c(=O)o1	> 128 µg/mL					> 64 µg/mL	
COc1ccc(-c2cn(CNC(C)=O)oc2=O)cc1OC	> 128 µg/mL	128 µg/mL (≈ 438 µM)	> 64 µg/mL	> 64 µg/mL		> 64 µg/mL	64 µg/mL (≈ 219 µM)
CC(=O)NCn1cc(-c2cccc(F)c2)c(=O)o1	16 µg/mL (≈ 63.9 µM)	8 µg/mL (≈ 32 µM)				> 64 µg/mL	4 µg/mL (≈ 16 µM)
CC(=O)NC[C@H]1CN(c2ccc(N3CCOCC3)c(F)c2)C(=O)O1 [LINEZOLID]	0.5 µg/mL (≈ 1.48 µM)	1 µg/mL (≈ 2.96 µM)	0.5 µg/mL	1 µg/mL	1 µg/mL	8 µg/mL (≈ 23.7 µM)	1 µg/mL (≈ 2.96 µM)
CC(=O)NCn1cc(-c2ccc(F)cc2)c(=O)o1	> 128 µg/mL	> 128 µg/mL	> 64 µg/mL	> 64 µg/mL		32 µg/mL (≈ 128 µM)	
CC(=O)NCn1cc(-c2ccc(Br)cc2)c(=O)o1	8 µg/mL (≈ 25.7 µM)	4 µg/mL (≈ 12.9 µM)	> 64 µg/mL	> 64 µg/mL		8 µg/mL (≈ 25.7 µM)	2 µg/mL (≈ 6.43 µM)
Oc1oncc1-c1ccc2c(c1)OCO2	> 128 µg/mL	> 128 µg/mL	> 64 µg/mL	> 64 µg/mL		> 64 µg/mL	
CSc1ccc(-c2cn(CNC(C)=O)oc2=O)cc1	1 µg/mL (≈ 3.59 µM)	2 µg/mL (≈ 7.19 µM)	16 µg/mL	16 µg/mL	8 µg/mL	8 µg/mL (≈ 28.7 µM)	1 µg/mL (≈ 3.59 µM)
COc1cccc(-c2cn(CNC(C)=O)oc2=O)c1	32 µg/mL (≈ 122 µM)	32 µg/mL (≈ 122 µM)	> 64 µg/mL	64 µg/mL	> 64 µg/mL	> 64 µg/mL	16 µg/mL (≈ 61 µM)
CC(=O)NCn1cc(-c2cc(F)cc(F)c2)c(=O)o1	32 µg/mL (≈ 119 µM)	8 µg/mL (≈ 29.8 µM)				> 64 µg/mL	8 µg/mL (≈ 29.8 µM)
COc1ccc(-c2cnoc2O)cc1	> 128 µg/mL	> 128 µg/mL	> 64 µg/mL	> 64 µg/mL		> 64 µg/mL	
CSc1ccc(-c2cnoc2O)cc1	> 128 µg/mL	> 128 µg/mL	> 64 µg/mL	> 64 µg/mL		> 64 µg/mL	
CC(=O)NCn1cc(-c2ccc(C(C)C)cc2)c(=O)o1	2 µg/mL (≈ 7.29 µM)	1 µg/mL (≈ 3.65 µM)	8 µg/mL	4 µg/mL			
CC(=O)NCn1cc(-c2ccc(Cl)cc2)c(=O)o1	8 µg/mL (≈ 30 µM)	8 µg/mL (≈ 30 µM)				32 µg/mL (≈ 120 µM)	4 µg/mL (≈ 15 µM)
CC(=O)NCn1cc(-c2cccc(Cl)c2)c(=O)o1	16 µg/mL (≈ 60 µM)	8 µg/mL (≈ 30 µM)	> 64 µg/mL	> 64 µg/mL	16 µg/mL	32 µg/mL (≈ 120 µM)	4 µg/mL (≈ 15 µM)
CC(=O)NCn1cc(-c2cccc(C)c2)c(=O)o1	32 µg/mL (≈ 130 µM)	8 µg/mL (≈ 32.5 µM)				> 64 µg/mL	4 µg/mL (≈ 16.2 µM)
CC(=O)NCn1cc(-c2ccc(F)c(F)c2)c(=O)o1	> 128 µg/mL	128 µg/mL (≈ 477 µM)	> 64 µg/mL	> 64 µg/mL		> 64 µg/mL	> 128 µg/mL
CC(=O)NCn1cc(-c2cc(C(F)(F)F)cc(C(F)(F)F)c2)c(=O)o1	> 128 µg/mL	> 128 µg/mL				> 64 µg/mL	
COc1ccc(-c2cn(CNC(C)=O)oc2=O)cc1	2 µg/mL (≈ 7.63 µM)	2 µg/mL (≈ 7.63 µM)	8 µg/mL	4 µg/mL	4 µg/mL	16 µg/mL (≈ 61 µM)	1 µg/mL (≈ 3.81 µM)
CC(=O)NCn1cc(-c2cccc(C(F)(F)F)c2)c(=O)o1	64 µg/mL (≈ 213 µM)	32 µg/mL (≈ 107 µM)	> 64 µg/mL	64 µg/mL	64 µg/mL	> 64 µg/mL	16 µg/mL (≈ 53.3 µM)
CC(=O)NCn1cc(-c2ccccc2)c(=O)o1	16 µg/mL (≈ 68.9 µM)	8 µg/mL (≈ 34.4 µM)	16 µg/mL	16 µg/mL	8 µg/mL	8 µg/mL (≈ 34.4 µM)	4 µg/mL (≈ 17.2 µM)
Oc1oncc1-c1ccc(-c2ccccc2)cc1	> 128 µg/mL	> 128 µg/mL	> 64 µg/mL	> 64 µg/mL		> 64 µg/mL	
